ChEMBL document CHEMBL3286372, “Design, synthesis and structure-activity relationship of novel semi-synthetic flavonoids as antiproliferative agents” (2014)

Experiments:
[1] = Growth inhibition of human OVCAR3 cells after 48 hrs by coulter counting analysis; format: functional; details: OVCAR-3, 48 h
How it was run: (§1)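 Five-dose NCI-60 follow-up, 0.01–100 µM, made from DMSO stock in buffered saline (final DMSO <1%), in duplicate wells. Cells in RPMI 1640 with 10% FBS at 6×10^4 cells/ml, 37 °C, 5% CO2, 48 h. Cells diluted tenfold in saline, Coulter-counted and corrected for dilution. GI50, TGI and LC50 taken from log concentration–percent growth curves.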

KM12 = experiment: Growth inhibition of human KM12 cells after 48 hrs by coulter counting analysis; format: functional; details: KM12, 48 h
How it was run: (§2)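 NCI five-dose screen at 0.01-100 µM, diluted from DMSO stocks in buffered saline (final DMSO <1%). Cells at 6×10^4 cells/ml in RPMI 1640 with 10% FBS, in duplicate wells, at 37 °C under 5% CO2 for 48 h. Cells diluted tenfold in saline and Coulter-counted. GI50, TGI and LC50 taken from log concentration-growth inhibition curves.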

U-251 = experiment: Growth inhibition of human U251 cells after 48 hrs by coulter counting analysis; format: functional; details: U-251, 48 h
How it was run: (§3)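 NCI five-dose screen, 0.01-100 µM, from DMSO stocks diluted in buffer saline (final DMSO <1%). Cells grown in RPMI 1640 + 10% FBS, seeded at 6×10^4 cells/ml, in duplicate wells. Exposure 48 h at 37 °C, 5% CO2. Cells diluted 10-fold in saline and counted by Coulter counter. GI50 derived from log concentration–percent growth inhibition curves. Controls carried matching PBS/saline/DMSO.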

NCI-H23 = experiment: Growth inhibition of human NCI-H23 cells after 48 hrs by coulter counting analysis; format: functional; details: NCI-H23, 48 h; how it was run: as §1
SNB-19 = experiment: Growth inhibition of human SNB19 cells after 48 hrs by coulter counting analysis; format: functional; details: SNB-19, 48 h; how it was run: as §1
A498 = experiment: Growth inhibition of human A498 cells after 48 hrs by coulter counting analysis; format: functional; details: A498, 48 h; how it was run: as §2
NCI-H522 = experiment: Growth inhibition of human NCI-H522 cells after 48 hrs by coulter counting analysis; format: functional; details: NCI-H522, 48 h; how it was run: as §1
SK-MEL-28 = experiment: Growth inhibition of human SK-MEL-28 cells after 48 hrs by coulter counting analysis; format: functional; details: SK-MEL-28, 48 h; how it was run: as §1
SN12C = experiment: Growth inhibition of human SN12C cells after 48 hrs by coulter counting analysis; format: functional; how it was run: as §1
IGROV-1 = experiment: Growth inhibition of human IGROV1 cells after 48 hrs by coulter counting analysis; format: functional; details: IGROV-1, 48 h; how it was run: as §2
DU-145 = experiment: Growth inhibition of human DU145 cells after 48 hrs by coulter counting analysis; format: functional; details: DU-145, 48 h; how it was run: as §2
SK-MEL-2 = experiment: Growth inhibition of human SK-MEL-2 cells after 48 hrs by coulter counting analysis; format: functional; details: SK-MEL-2, 48 h; how it was run: as §1
[2] = biological target: Cyclin-dependent kinase 4/cyclin D1 (Homo sapiens) (UniProt P11802+P24385); experiment: Inhibition of CDK4/Cyclin D1 (unknown origin) at 20 uM after 30 mins by scintillation counting analysis relative to control; format: protein-complex assay
How it was run: (§4)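 Recombinant kinases, cloned, expressed and purified in-house. Radiometric ³³P-ATP assay with kinase at ~10-50 nM final and 1-5 µg peptide or protein substrate. Compound at 20 µM final, in duplicate. Reaction started by adding ATP, run 30 min at ambient temperature, then spotted on P81 phosphocellulose. Plates washed in 1% phosphoric acid and counted by scintillation. No-substrate blank subtracted. Result is mean % activity change versus DMSO control.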

[3] = Growth inhibition of human HCT15 cells after 48 hrs by coulter counting analysis; format: functional; details: HCT-15, 48 h; how it was run: as §2
HCT-116 = experiment: Growth inhibition of human HCT116 cells after 48 hrs by coulter counting analysis; format: functional; details: HCT-116, 48 h; how it was run: as §2
CAKI-1 = experiment: Growth inhibition of human CAKI-1 cells after 48 hrs by coulter counting analysis; format: functional; details: CAKI-1, 48 h; how it was run: as §2
NCI-H226 = experiment: Growth inhibition of human NCI-H226 cells after 48 hrs by coulter counting analysis; format: functional; details: NCI-H226, 48 h; how it was run: as §1
[4] = Growth inhibition of human RXF393 cells after 48 hrs by coulter counting analysis; format: functional; details: RXF 393, 48 h; how it was run: as §1
T47D = experiment: Growth inhibition of human T47D cells after 48 hrs by coulter counting analysis; format: functional; how it was run: as §1
NCI-H460 = experiment: Growth inhibition of human NCI-H460 cells after 48 hrs by coulter counting analysis; format: functional; details: NCI-H460, 48 h; how it was run: as §1
MCF7 = experiment: Growth inhibition of human MCF7 cells after 48 hrs by coulter counting analysis; format: functional; details: MCF7, 48 h; how it was run: as §2
[5] = Growth inhibition of human HOP92 cells after 48 hrs by coulter counting analysis; format: functional; details: HOP-92, 48 h; how it was run: as §2
[6] = Growth inhibition of human UACC257 cells after 48 hrs by coulter counting analysis; format: functional; details: UACC-257, 48 h; how it was run: as §3
[7] = Growth inhibition of human OVCAR5 cells after 48 hrs by coulter counting analysis; format: functional; details: OVCAR-5, 48 h; how it was run: as §1
[8] = Growth inhibition of human OVCAR4 cells after 48 hrs by coulter counting analysis; format: functional; details: OVCAR-4, 48 h; how it was run: as §1
[9] = Growth inhibition of human NCI-ADR-RES cells after 48 hrs by coulter counting analysis; format: functional; how it was run: as §1
[10] = Growth inhibition of human LOXIMVI cells after 48 hrs by coulter counting analysis; format: functional; details: LOX IMVI; how it was run: as §2
K562 = experiment: Growth inhibition of human K562 cells after 48 hrs by coulter counting analysis; format: functional; details: K562, 48 h; how it was run: as §2
M14 = experiment: Growth inhibition of human M14 cells after 48 hrs by coulter counting analysis; format: functional; details: M14, 48 h; how it was run: as §2
[11] = biological target: Glycogen synthase kinase-3 beta (Homo sapiens) (UniProt P49841); experiment: Inhibition of GSK-3beta (unknown origin) at 20 uM after 30 mins by scintillation counting analysis relative to control; how it was run: as §4
Chain of Glycogen synthase kinase-3 beta (Homo sapiens) (P49841 whole entry, looked up): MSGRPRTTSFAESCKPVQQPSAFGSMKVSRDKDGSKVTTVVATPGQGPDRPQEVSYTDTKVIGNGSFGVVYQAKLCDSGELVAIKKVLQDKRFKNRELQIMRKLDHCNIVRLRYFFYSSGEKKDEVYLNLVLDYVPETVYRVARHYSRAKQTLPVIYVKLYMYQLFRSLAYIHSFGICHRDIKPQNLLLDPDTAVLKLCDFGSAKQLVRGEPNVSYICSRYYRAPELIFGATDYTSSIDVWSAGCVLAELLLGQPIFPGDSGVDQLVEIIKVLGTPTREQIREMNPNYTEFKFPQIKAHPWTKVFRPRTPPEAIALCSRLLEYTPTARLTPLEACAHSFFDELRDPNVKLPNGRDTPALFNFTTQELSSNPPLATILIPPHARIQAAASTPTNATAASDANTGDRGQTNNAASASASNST

ACHN = experiment: Growth inhibition of human ACHN cells after 48 hrs by coulter counting analysis; format: functional; how it was run: as §2
MDA-MB-435 = experiment: Growth inhibition of human MDA-MB-435 cells after 48 hrs by coulter counting analysis; format: functional; details: MDA-MB-435, 48 h; how it was run: as §2
[12] = Growth inhibition of human UO31 cells after 48 hrs by coulter counting analysis; format: functional; details: UO-31, 48 h; how it was run: as §3
SW-620 = experiment: Growth inhibition of human SW620 cells after 48 hrs by coulter counting analysis; format: functional; details: SW-620, 48 h; how it was run: as §1
SK-OV-3 = experiment: Growth inhibition of human SKOV3 cells after 48 hrs by coulter counting analysis; format: functional; details: SK-OV-3, 48 h; how it was run: as §1
MDA-MB-231 = experiment: Growth inhibition of human MDA-MB-231 cells after 48 hrs by coulter counting analysis; format: functional; details: MDA-MB-231, 48 h; how it was run: as §2
RPMI-8226 = experiment: Growth inhibition of human RPMI8226 cells after 48 hrs by coulter counting analysis; format: functional; details: RPMI-8226, 48 h; how it was run: as §1
[13] = Growth inhibition of human EKVX cells after 48 hrs by coulter counting analysis; format: functional; how it was run: as §2
TK-10 = experiment: Growth inhibition of human TK10 cells after 48 hrs by coulter counting analysis; format: functional; details: TK-10, 48 h; how it was run: as §3

| Structure (SMILES) | GI50 [1] | GI50 (KM12) | GI50 (U-251) | GI50 (NCI-H23) | GI50 (SNB-19) | GI50 (A498) | GI50 (NCI-H522) | GI50 (SK-MEL-28) | GI50 (SN12C) | GI50 (IGROV-1) | GI50 (DU-145) | GI50 (SK-MEL-2) | inhibition [2] | GI50 [3] | GI50 (HCT-116) | GI50 (CAKI-1) | GI50 (NCI-H226) | GI50 [4] | GI50 (T47D) | GI50 (NCI-H460) | other results |
| --- | --- | --- | --- | --- | --- | --- | --- | --- | --- | --- | --- | --- | --- | --- | --- | --- | --- | --- | --- | --- | --- |
| COc1ccc(-c2cc(=O)c3c(OC)c4ccoc4c(/C=C/C=O)c3o2)cc1 | 3920 nM | 12300 nM | 2530 nM | 2800 nM | 3160 nM | 17200 nM | 34600 nM | 2520 nM | 2320 nM | 13600 nM | 4530 nM | 9060 nM | 0% | 1730 nM | 1060 nM | 5030 nM | 2930 nM | 2150 nM | 2030 nM | 4700 nM | GI50 (MCF7): 1630 nM; GI50 [5]: 16800 nM; GI50 [6]: 3630 nM; GI50 [7]: 11700 nM; GI50 [8]: 3800 nM; GI50 [9]: 2840 nM; GI50 [10]: 1080 nM; GI50 (K562): 2800 nM; GI50 (M14): 2240 nM; inhibition [11]: 11%; GI50 (ACHN): 19300 nM; GI50 (MDA-MB-435): 2810 nM; GI50 [12]: 3170 nM; GI50 (SW-620): 2300 nM; GI50 (SK-OV-3): 4730 nM; GI50 (MDA-MB-231): 4220 nM; GI50 (RPMI-8226): 1370 nM |
| COc1c2ccoc2c(/C=C/C=O)c2oc(-c3ccccc3)cc(=O)c12 | 5190 nM | 16500 nM | 3060 nM | 2440 nM | 12000 nM | 7440 nM | 17600 nM | 2730 nM | 2710 nM | 17500 nM | 10700 nM | 10600 nM | 0% | 2520 nM | 1700 nM | 15400 nM | 4140 nM | 4260 nM | 2140 nM | 11300 nM | GI50 (MCF7): 2720 nM; GI50 [5]: 11500 nM; GI50 [6]: 11500 nM; GI50 [7]: 22300 nM; GI50 [8]: 3200 nM; GI50 [9]: 3010 nM; GI50 [10]: 1480 nM; GI50 (K562): 3210 nM; GI50 (M14): 3320 nM; inhibition [11]: 58%; GI50 (ACHN): 20800 nM; GI50 (MDA-MB-435): 4830 nM; GI50 [12]: 3630 nM; GI50 (SW-620): 2160 nM; GI50 (SK-OV-3): 6340 nM; GI50 (MDA-MB-231): 4100 nM; GI50 (RPMI-8226): 2240 nM |
| COc1c2occc2c(OC)c2c(=O)c(CN3CCOCC3)c(/C=C/c3ccc(N(C)C)cc3)oc12 | 1760 nM | 1730 nM | 2490 nM | 2560 nM | 1980 nM | 2340 nM | 1830 nM | 2300 nM | 2450 nM | 1790 nM | 1670 nM | 1390 nM | 12% | 2250 nM | 2110 nM | 1890 nM | 2060 nM | 1810 nM | 2210 nM | 2020 nM | GI50 [13]: 2240 nM; CC50 (SK-MEL-2; read-out: LC50 (the source's name)): 5890 nM; GI50 (TK-10): 2460 nM; LC50 (lethal concentration, 50% net cell kill) (NCI-H460): 8480 nM; GI50 (MCF7): 1880 nM; GI50 [5]: 240 nM; GI50 [6]: 2540 nM; GI50 [7]: 2590 nM; GI50 [8]: 2470 nM; GI50 [9]: 2630 nM; GI50 (K562): 1850 nM; GI50 (M14): 2340 nM; inhibition [11]: 13%; GI50 (ACHN): 2160 nM; GI50 (MDA-MB-435): 2050 nM; GI50 [12]: 1430 nM; GI50 (SW-620): 2380 nM; GI50 (SK-OV-3): 2720 nM; GI50 (MDA-MB-231): 2220 nM; GI50 (RPMI-8226): 1490 nM |
